Dynein transport: dynein cargo transport inhibition; 3617.4 mouse cells, GR-EGFP nuclear translocation imaging; test concentration mostly 20 µM; stimulated with dexamethasone, 1 µM; active compounds read low; z-score, hits read low; actives 0.47% (n = 220,000); AID 1381;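 active = plate z-score of nuclear minus cytoplasmic receptor signal below a set negative limit, without overly bright fluorescence or cell loss, cut at about -3.5 in these data, passing the limit was not always enough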;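 note: z-score of nuclear minus cytoplasmic ring GR-EGFP intensity difference per well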
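Schedule: 48 h induction, then 1 h compound, then 30 min agonist, 37 °C. Buffer or medium: tetracycline-free induction medium containing charcoal-stripped FBS. Reagent: 1.0 µM final dexamethasone stimulus. Evaluation: nuclear versus cytoplasmic GR-EGFP signal, averaged per well. Signal: high-content fluorescence imaging after fixation.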
b-catenin transl: modulators of beta-catenin nuclear translocation | HeLa beta-catenin nuclear translocation, immunofluorescence imaging | nuclear translocation activity, % at 5 µM | actives 0.3% (n = 190,000);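 active = nuclear translocation activity above 50% at 5 µM, with a well cell count of 50 or more; inconclusive = wells under 50 cells across six images, flagged as toxic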;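 note: per-cell ratio of nuclear to cytoplasmic median beta-catenin stain intensity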
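System: Human HeLa cells, endogenous beta-catenin | Compound dosing: 5 µM primary, 0.02–20 µM confirmation | Timing: 24 h compound exposure at 37°C, 5% CO2 | Measured by: Fluorescence imaging of beta-catenin antibody stain plus DAPI | Read-out basis: % activation of per-cell nuclear versus cytoplasmic median beta-catenin signal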
MT stabilize HCS: stabilizes microtubules in HeLa cells | HeLa tubulin immunostaining HCS, 24 h; share of cells brighter than vehicle mean+2SD | % tubulin-high responders, % at 10 µM | actives 0.83% (n = 200,000);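 active = plate Z-score above 3 for both tubulin-high and condensed-nucleus cell shares, with cell loss under 80%, at 10 µM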;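 note: anti alpha tubulin signal scored within the nucleus-defined area of each cell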
HSV augment: increases HSV replication in cells. HSV replication augmentation in cells, fold increase. AID 1956. maximum fold increase. actives 0.005% (n = 220,000); in the data active = maximum fold increase above about 1.5; inconclusive = no clear call, values can overlap the other calls; tested in PC3 cells
L major viab: Leishmania major promastigote growth inhibition. Leishmania major promastigotes, resazurin fluorescence viability. inhibition, % at 10 µM. actives 9% (n = 200,000); in the data active = inhibition above about 50%;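 note: promastigotes grown with compound for 44 hours at 28 °C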
Lmaj promast 1uM: inhibitors of Leishmania major promastigote growth, repeat at 1 uM; L. major promastigote growth, resazurin fluorescence, 48 h; actives 13% (n = 1,100); shares compounds with L major viab; inhibition, % at 1 µM; AID 1258;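 active = inhibition above about 50% in both repeat tests, limit read from the data; inconclusive = one repeat under the set limit, the other over it; inactive = both repeats under the set limit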
Large screens that a line does not name were inactive (follow-up assays come after a bar, where shown). Rows were chosen to be rich in hits. Some 8.9% of all compounds tested hit in one or more screens of this group.

Cn1c(=O)c2nc(-c3ccccc3)oc2c2ccccc21	L major viab 92 | Lmaj promast 1uM 72
Cc1ccc(NC(=O)NC(=O)N(C(C)C)S(C)(=O)=O)nc1	L major viab 77.2 | Lmaj promast 1uM inactive
CCOC(=O)c1cccc(Nc2nc(-c3cccnc3)nc3ccccc23)c1	L major viab 91.8 (no result: HSV augment) | Lmaj promast 1uM inactive
CCN(CCNC(=O)c1cccc(N2CCCC2=O)c1)c1ccccc1	none (no result: b-catenin transl)
CC(C)Cn1nc(NC(=O)C2CCCO2)c2cc3ccccc3nc21 (stereo unspecified)	L major viab 62.8 (no result: HSV augment) | Lmaj promast 1uM inactive
N=c1c(-c2nc3ccccc3[nH]2)cc(C(=O)c2cccs2)nn1-c1ccc(Cl)cc1	L major viab 91 (no result: b-catenin transl) | Lmaj promast 1uM inactive
O=C1NC(=O)C(CC(=O)N(c2ccccc2)C2(C(=O)NC3CCCC3)CCCCC2)N1 (stereo unspecified)	none
Cn1c(CN2CCCC2)nc2cc(NS(=O)(=O)c3ccc(Cl)cc3)ccc21	L major viab 99 | Lmaj promast 1uM inactive
Cc1occc1C(=O)NNC(=O)C1CCCCC1	L major viab 71.8 | Lmaj promast 1uM inactive
Cc1cc(C)cc(N(CCC#N)C(=O)CSC2=Nc3ccccc3C3CC=NN23)c1 (stereo unspecified)	none
Cc1ccc(-c2csc3ncnc(SCc4ccc(C(=O)O)cc4)c23)cc1	none
Cc1cc([N+](=O)[O-])ccc1NC(=O)C(C)[n+]1ccccc1 (stereo unspecified)	none
Cc1cc(C)n(CCc2nc(-c3cc4ccccc4o3)cs2)n1	L major viab 100 (no result: HSV augment) | Lmaj promast 1uM inactive
CN(C)/C=C(\C=O)c1cccc(Cl)c1	none
c1ccc2c(NC3CCCC3)nnc(NC3CCCC3)c2c1	L major viab 97.2 | Lmaj promast 1uM inactive
Cc1cc(C)c(C(CC(=O)c2cccs2)C(C#N)C#N)c(C)c1 (stereo unspecified)	L major viab 92.5 | Lmaj promast 1uM inactive
CN(C)S(=O)(=O)c1cccc(NC(=O)CSc2nc3ccccc3n2-c2ccccc2)c1	none
CCOC(=O)Nc1ccc2c(c1)Nc1ccccc1S2	L major viab 66.7 | Lmaj promast 1uM inactive
Cc1cc(NC(=O)CCCn2nc([N+](=O)[O-])c(Br)c2C)no1	none (no result: b-catenin transl)
O=Cc1ccc(OC2OCCOC2Oc2ccc(C=O)cc2)cc1 (stereo unspecified)	L major viab 53 | Lmaj promast 1uM inactive
Cc1nnc(SCC(=O)NCc2ccc3c(c2)OCO3)s1	none
COc1ccc(/C=C2\CN(Cc3ccccc3)C/C(=C\c3ccc(OC)cc3OC)C2=O)c(OC)c1	L major viab 71 (no result: HSV augment) | Lmaj promast 1uM inactive
Cc1ccc(-n2c(C)cc(C=C(C#N)C#N)c2C)cc1	none
CCCCCCC1CC(CSC(=N)N)OC1=O (stereo unspecified)	L major viab 100.1 (no result: b-catenin transl) | Lmaj promast 1uM inactive
O=C(Cn1nc(CNc2ccc(Cl)cc2)[n+]2c1CCCCC2)c1ccccc1	none
CCOc1ccccc1/C=N/NC(=O)CSc1n[nH]c(=O)[nH]c1=O	none
Cc1ccc2c(c1)C1C3CCC(C3)C1S(=O)N2 (stereo unspecified)	none
Cn1c(NNC(=O)c2ccc(C(C)(C)C)cc2)cc(=O)n(C)c1=O	none
COc1ccc(C2=NN(c3nc4ccccc4s3)C(=O)/C2=C\N(C)C)cc1	L major viab 53.9 | Lmaj promast 1uM inactive
Cc1nc(N2CCCC2)c2ccsc2n1	none
COc1ccc2nc(C)cc(SCC(=O)N/N=C/c3ccccc3)c2c1	none
COc1ccccc1CO/N=C/c1cccn1-c1nccc(N(C)C)c1C#N	L major viab 71 (no result: b-catenin transl) | Lmaj promast 1uM inactive
CCN(CC)c1ccc(NC(=O)c2ccc(Br)o2)c(C)c1	L major viab 57 (no result: b-catenin transl) | Lmaj promast 1uM inactive
Fc1ccccc1NC(=S)N/N=C/c1ccccc1Br	none
CCN(CC)CC(=O)Nc1ccc2c(c1)N(C(=O)CN(CC)CC)c1ccccc1CC2	L major viab 99 | Lmaj promast 1uM inactive
Cc1c2ccccc2nc2c(F)c(NC(C)C)c(F)c(F)c12	HSV augment inconclusive, L major viab 50 | Lmaj promast 1uM inactive
COc1cc(CCC(=O)Nc2nnc(-c3cccnc3)s2)cc(OC)c1OC	none
COc1ccc(/C=N/NC(=O)c2ccc(Cl)cc2)cc1Cn1cc(Cl)cn1	none
COc1ccc(Oc2ccc(/C=N/NC(=O)c3cccnc3)cc2[N+](=O)[O-])cc1	none
O=[N+]([O-])c1ccc(O)c2ncccc12	L major viab 96 (no result: b-catenin transl) | Lmaj promast 1uM inactive
Nc1ccc2nn(-c3ccccc3)nc2c1	L major viab 81 | Lmaj promast 1uM inactive
Cc1cc(/C=C(/C#N)c2nc3ccccc3[nH]2)c(C)n1-c1cccc([N+](=O)[O-])c1	L major viab 88.0 (no result: b-catenin transl) | Lmaj promast 1uM inactive
CC(C)C(O)(C#CCN1CCCCC1)c1ccccc1 (stereo unspecified)	L major viab 93 | Lmaj promast 1uM inactive
CCCS(=O)(=O)c1c(S(=O)(=O)CCC)c2c3ccccc3ccn2c1C(=O)OC	L major viab 82 | Lmaj promast 1uM inactive
Cc1c(C(=O)O)oc2c1/C(=N\O)CCC2	L major viab 53.6 | Lmaj promast 1uM inactive
COc1ccccc1NS(=O)(=O)c1cc(NC(=O)c2cccs2)ccc1N1CCOCC1	none (no result: MT stabilize HCS, L major viab)
OC(COc1ccc(OCC(O)CN2CCCCCC2)cc1)CN1CCCCCC1 (stereo unspecified)	none
COc1cccc(/C=N/n2c(=S)n(C)c3cc(C)c(C)cc32)c1OC	none
CCCCCCCCOC(=O)CCc1c(C)[nH]c(=S)[nH]c1=O	none
COc1cc(OC)c(S(=O)(=O)Nc2ccccc2N2CCOCC2)cc1NC(C)=O	none
COc1ccc(CC(=O)Nc2c3c(nn2-c2cccc(C)c2C)CS(=O)C3)cc1 (stereo unspecified)	none
Cc1ccc(C(=O)NC(=C(Cl)Cl)S(=O)(=O)c2ccccc2)cc1	L major viab 72 | Lmaj promast 1uM inactive
COCCCNCCCCOc1ccc(Br)cc1Cl	L major viab 98.0 (no result: HSV augment) | Lmaj promast 1uM 75.8
Cc1cc(-c2ccccc2)cc(-c2ccccc2)[n+]1C	L major viab 58.8 | Lmaj promast 1uM inactive
COc1cc(OC)c(OC)cc1CN1CCN(c2ccccc2OC)CC1	none
CN1CCCC1CCNC1C2CC3CC(C2)CC1C3 (stereo unspecified)	L major viab 53.2 (no result: HSV augment) | Lmaj promast 1uM inactive
CCCCCCCCCCCCCCCC[n+]1ccc(/C=N/O)cc1	b-catenin transl inconclusive, L major viab 100.4 | Lmaj promast 1uM 101.0
COC(=O)[C@@H]1CC[C@H](C)[C@@H](c2ccc(C)cc2)N1C(=O)c1ccc(/C=N/O[C@@H](C)CN2CCCCc3nc(C)c(C)cc32)cc1	L major viab 99.5 (no result: HSV augment) | Lmaj promast 1uM inactive
CCn1ncc(-c2csc(N)n2)c1C	none
CCN(CC)S(=O)(=O)c1ccc(C)c(NC(=O)CSc2ncc(C(F)(F)F)cc2Cl)c1	none

Screening results as filed in PubChem BioAssay.
